Columns and labels:
[1] = biological target: T1, 5-hydroxytryptamine receptor 1A (Homo sapiens, UniProt P08908); assay: Binding affinity to human 5HT1A receptor
T1 sequence (P08908 whole entry): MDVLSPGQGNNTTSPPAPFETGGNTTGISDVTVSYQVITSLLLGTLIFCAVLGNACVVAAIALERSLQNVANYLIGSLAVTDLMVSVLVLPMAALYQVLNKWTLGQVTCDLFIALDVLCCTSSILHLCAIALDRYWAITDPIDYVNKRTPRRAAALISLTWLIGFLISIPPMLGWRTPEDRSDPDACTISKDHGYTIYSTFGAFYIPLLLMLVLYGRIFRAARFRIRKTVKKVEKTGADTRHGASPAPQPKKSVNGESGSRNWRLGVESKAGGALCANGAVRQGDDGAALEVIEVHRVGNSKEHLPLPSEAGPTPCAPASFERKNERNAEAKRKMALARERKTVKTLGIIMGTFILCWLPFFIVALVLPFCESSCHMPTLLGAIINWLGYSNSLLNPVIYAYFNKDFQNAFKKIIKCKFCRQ

[2] = Volume of distribution at steady state in beagle dog at 0.05 mg/kg, iv up to 8 hrs by LC-MS/MS analysis; format: ADME, organism-based, Canis lupus familiaris; design: dose 0.05 mg/kg, route intravenous; details: in vivo, read-out: Vdss
Procedure, shortened: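 Beagle dogs dosed 0.05 mg/kg intravenously; plasma collected at various time points up to 8 h postdose.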

[3] = test system: Hepatocyte; assay: Drug metabolism in human hepatocytes assessed as metabolite M7 formation at 12.5 uM after 2 hrs by LC-MS/MS analysis; format: ADME, cell-based
Procedure, shortened: (§1)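 Human hepatocytes incubated with substrate at 12.5 μM for 2 h. Products characterized by LC–MS/MS on a C18 column, 5–95% acetonitrile gradient in water with 0.1% formic acid over 8 min. Metabolites numbered by elution order. Abundance is semiquantitative from peak heights (low/medium/high), assuming equal analyte response.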

[4] = test system: Liver microsome; assay: Clearance in human liver microsomes; format: ADME
Procedure, shortened: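 Compound incubated with liver microsomes; in vitro metabolic clearance expressed as (mL/min)/g liver.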

[5] = Volume of distribution at steady state in Han Wistar rat at 0.25 mg/kg, iv up to 7 hrs by LC-MS/MS analysis; format: ADME, organism-based; design: dose 0.25 mg/kg, route intravenous; details: in vivo, read-out: Vdss
Procedure, shortened: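 Han Wistar rats dosed 0.25 mg/kg intravenously; plasma sampled at various times up to 7 h postdose. Clearance expressed as percentage of liver blood flow.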

[6] = biological target: Beta-1 adrenergic receptor (Homo sapiens, UniProt P08588); assay: Agonist activity at human beta1 adrenoceptor transfected in CHO cells assessed as cyclic AMP accumulation after 45 mins by fluorescence polarization assay; format: cell-based
Chain of Beta-1 adrenergic receptor (P08588 whole entry): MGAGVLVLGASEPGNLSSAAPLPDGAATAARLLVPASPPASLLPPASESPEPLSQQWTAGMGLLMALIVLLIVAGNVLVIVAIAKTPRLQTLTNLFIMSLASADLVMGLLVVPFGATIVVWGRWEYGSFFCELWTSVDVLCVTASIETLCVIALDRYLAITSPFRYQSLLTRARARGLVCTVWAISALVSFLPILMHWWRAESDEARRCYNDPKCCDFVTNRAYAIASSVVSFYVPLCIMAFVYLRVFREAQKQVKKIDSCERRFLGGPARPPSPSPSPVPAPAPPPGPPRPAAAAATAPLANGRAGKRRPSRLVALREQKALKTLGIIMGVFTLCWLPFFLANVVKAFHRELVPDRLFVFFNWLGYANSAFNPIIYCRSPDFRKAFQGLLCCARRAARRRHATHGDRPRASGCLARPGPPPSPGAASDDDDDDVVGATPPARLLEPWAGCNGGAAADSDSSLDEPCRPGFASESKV

[7] = Plasma protein binding in rat; format: ADME, cell-free; details: read-out: PPB (converted)
[8] = Ratio of drug uptake from blood to plasma in dog; format: ADME, Canis lupus familiaris
Procedure, shortened: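 In vitro partitioning of the compound into the cellular fraction of rat, dog and human blood, reported as the blood:plasma ratio.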

[9] = test system: Hepatocyte; assay: Drug metabolism in human hepatocytes assessed as metabolite M11 formation at 12.5 uM after 2 hrs by LC-MS/MS analysis; format: ADME, cell-based; procedure, shortened: as §1
[10] = test system: L5178Y; assay: Genotoxicity against mouse L5178Y cells; format: toxicity, cell-based
Procedure, shortened: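 Acetate and 4-biphenylsulfonate salts screened in Ames and mouse lymphoma L5178Y assays, with and without a rat liver metabolic activation system.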

[11] = biological target: T2, Cytochrome P450 1A2 (Homo sapiens, UniProt P05177); assay: Inhibition of human CYP1A2 expressed in Escherichia coli; format: ADME
T2 sequence (P05177 whole entry): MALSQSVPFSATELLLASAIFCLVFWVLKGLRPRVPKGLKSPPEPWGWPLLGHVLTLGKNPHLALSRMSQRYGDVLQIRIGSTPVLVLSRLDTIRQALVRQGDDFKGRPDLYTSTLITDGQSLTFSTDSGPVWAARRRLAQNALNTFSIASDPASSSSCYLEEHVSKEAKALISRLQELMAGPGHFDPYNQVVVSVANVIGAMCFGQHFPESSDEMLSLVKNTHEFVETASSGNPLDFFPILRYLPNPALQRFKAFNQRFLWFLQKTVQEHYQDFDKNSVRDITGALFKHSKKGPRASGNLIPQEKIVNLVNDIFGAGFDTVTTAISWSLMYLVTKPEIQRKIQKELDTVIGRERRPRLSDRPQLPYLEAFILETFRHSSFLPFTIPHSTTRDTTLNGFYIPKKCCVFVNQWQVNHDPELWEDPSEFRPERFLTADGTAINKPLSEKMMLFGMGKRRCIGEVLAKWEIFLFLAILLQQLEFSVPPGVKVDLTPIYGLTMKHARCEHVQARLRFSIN
Procedure, shortened: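 Human CYP isoforms expressed in E. coli; IC50 from n = 3. Probe substrates diethoxyfluorescein and 7-benzyloxyquinoline are stated for CYP3A4.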

CC(=O)O.O=S(=O)(c1cccc(CCCCOCCCCCCNC[C@H](O)c2ccc(O)c(CO)c2)c1)C1CCCC1
IC50 [1]: 100 nM
Vd [2]: 0.1 L/kg
Drug metabolism [3]: Active
CLH [4]: 8 mL/min/g
Vd [5]: 1.1 L/kg
EC50 [6]: 501 nM
fraction unbound [7]: 0.02
blood plasma ratio [8]: 0.6
Drug metabolism [9]: Active
Activity [10]: Non-toxic
IC50 [11]: > 100000 nM

From ChEMBL document CHEMBL3124822, “Discovery of a rapidly metabolized, long-acting β(2) adrenergic receptor agonist with a short onset time incorporating a sulfone group suitable for once-daily dosing” (J Med Chem, 2014)
